A selection: hits, their analogues and other compounds. The true share with any hit is near 3.8%.
Kir21 inh: Kir2.1 (mouse) channel inhibition. B-score at 10 µM. AID 1672. 310,000 tested, 0.85% active. P35561. HEK293-Kir2.1, FluxOR thallium flux fluorescence; active compounds read low;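 active = fluorescence ratio B-score at or below minus 3 SD of library scores, with starting-brightness B-score within 2 SD, cut at about -4.2 in these data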;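 also: channel flux triggered by added potassium and thallium sulfate stimulus; B-score of peak minus minimum fluorescence over baseline after thallium stimulus; more negative B-score means stronger Kir2.1 block with less thallium influx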
KCNQ1 inh: blocks the human KCNQ1 potassium channel. P51787. CHO-K1 KCNQ1, FluxOR thallium flux fluorescence; active compounds read high. B-score at 10 µM. 310,000 tested, 1.3% active;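 active = compounds whose thallium flux B-score, printed positive for inhibition, exceeds three library SD while starting fluorescence stays within three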;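 also: channel opened by potassium depolarization with thallium stimulus after 20 min compound exposure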
KCNK3 block: human KCNK3 channel inhibition, primary screen | B-score at 10 µM | 340,000 tested, 0.84% active | AID 602410 | CHO-KCNK3 thallium flux, FluxOR fluorescence; active compounds read low | O14649;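 active = B-score under library mean minus 4 SD, starting fluorescence ratio at most library mean plus 5 SD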;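 also: more negative B-score means stronger inhibition of thallium flux through KCNK3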
Target sequence (O14649 whole entry, looked up): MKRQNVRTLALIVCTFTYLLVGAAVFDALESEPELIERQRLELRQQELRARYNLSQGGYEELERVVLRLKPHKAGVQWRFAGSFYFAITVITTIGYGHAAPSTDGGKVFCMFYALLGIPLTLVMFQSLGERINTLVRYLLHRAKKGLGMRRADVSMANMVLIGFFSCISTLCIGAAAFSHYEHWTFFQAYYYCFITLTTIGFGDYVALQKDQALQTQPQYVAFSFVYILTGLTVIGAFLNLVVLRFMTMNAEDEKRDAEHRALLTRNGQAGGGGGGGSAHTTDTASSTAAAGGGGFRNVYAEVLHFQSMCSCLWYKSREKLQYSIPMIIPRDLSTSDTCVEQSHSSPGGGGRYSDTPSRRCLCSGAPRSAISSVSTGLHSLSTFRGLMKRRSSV
KCNQ1 pot: human KCNQ1 channel potentiation or activation | P51787 | CHO-K1 KCNQ1, thallium flux FluxOR fluorescence; active compounds read high | B-score at 10 µM | 310,000 tested, 0.35% active | AID 2648;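 active = fluorescence ratio B-score, a plate-corrected score, at least three library SD, with initial intensity B-score within 5 SD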
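System: Stable KCNQ1 CHO-K1 line | Incubation: 90 min dye loading and 20 min compound exposure, both at room temperature | Measure: Ratio B score | Medium: Assay buffer for compound exposure, DMSO matched across wells | Compound dosing: Single-concentration screen | Probe or stimulus: K+/Tl+ depolarizing stimulus | Measured by: Kinetic FluxOR fluorescence, 10 s baseline plus 110 s post-stimulus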
KCNK9 block: human KCNK9 channel inhibition; Q9NPC2; HEK293 KCNK9, FluxOR thallium flux fluorescence; active compounds read low; B-score at 10 µM; 310,000 tested, 1.2% active;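 active = ratio B-score over 3 SD below the library mean, with starting fluorescence within 5 SD of its mean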;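 also: negative B-score means less thallium flux so channel inhibition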
hERG protect: compounds protecting human hERG from proarrhythmic drug block; CHO-hERG, FluxOR thallium flux, dofetilide IC70 present; activation (rescue from dofetilide block), less the hit threshold, % at 10 µM; Q12809; 310,000 tested, 0.51% active;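 active = activation above the mean of controls blocked by dofetilide plus 5 SD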;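 also: thallium influx through hERG after potassium depolarization seen as dye fluorescence rise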
KCNK9 block conf: human KCNK9 inhibitor confirmation; shares compounds with KCNK9 block; HEK293 KCNK9 cells, FluxOR thallium flux fluorescence; inhibition, % at 10 µM; 4,900 tested, 43% active; AID 492992;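 active = thallium signal inhibited by more than 5 SD of the compound-free buffer control wells, on both duplicate plates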
Kir21 sel: selectivity of KCNK9 modulators against mouse Kir2.1. inhibition, % at 10 µM. 4,900 tested, 4% active. shares compounds with KCNK9 block. AID 492993. Kir2.1 cells, FluxOR thallium flux fluorescence;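 active = thallium signal drop more than 5 SD beyond the mean of the no-compound control wells, seen in both duplicate plates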;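 also: signal is fluorescence rise after thallium addition divided by baseline fluorescence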
HEK293 Tl ctr: non-induced cell nonspecific activity of KCNK9 modulators | inhibition, % at 10 µM | shares compounds with KCNK9 block | 4,900 tested, 40% active | AID 492997 | non-induced KCNK9-HEK293, FluxOR thallium flux;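 active = thallium signal drop beyond 5 SD of the untreated control mean, on both duplicate plates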
Hits are given with their value; . = inactive; / = no result shown.

SMILES	Kir21 inh	KCNQ1 inh	KCNK3 block	KCNQ1 pot	KCNK9 block	hERG protect	KCNK9 block conf	Kir21 sel	HEK293 Tl ctr
CC(C)C[C@H]1C(=O)N2CCC[C@H]2[C@]2(O)O[C@](NC(=O)C3C=C4c5cccc6[nH]c(Br)c(c56)C[C@H]4N(C)C3)(C(C)C)C(=O)N12 (some centres not stated)	.	7	.	.	.	.	.	.	.
CC[C@@H]1CC=C[C@H]2[C@H]1C(=O)N(Cc1ccccc1)[C@H]2c1ccc(OC)c(Cl)c1	.	.	.	.	.	.	/	/	/
CSc1nc(C(=O)N2CCCC(C(=O)c3ccc(Cl)cc3)C2)cs1 (configuration not stated)	.	.	.	.	.	.	.	.	.
Cc1cc(C)c(-c2csc(NC(=O)C3=COCCO3)n2)c(C)c1	.	.	.	.	.	.	.	.	.
COc1ccc(OC)c(S(=O)(=O)N2CCC(C(=O)Nc3ccccc3)CC2)c1	.	.	.	.	.	.	/	/	/
Cc1ccc(/C=C2\CCC3=C2OC(N)=C(C#N)C3c2ccc(C)cc2)cc1 (configuration not stated)	.	.	.	.	.	.	/	/	/
COc1ccccc1CN1C[C@@H]2C[C@@H](c3ccccc3C)N3CCC[C@@]23C1=O	.	.	.	.	.	.	.	.	.
O=C(O)c1cccc(N2C(=O)C3C4C=CC(C4=C(c4ccccc4)c4ccccc4)C3C2=O)c1 (configuration not stated)	.	.	.	.	.	.	.	.	.
CCOC(=O)c1c(C)oc2cc(Br)c(OC(C)C(=O)OCC)cc12 (configuration not stated)	.	.	.	.	.	.	.	.	.
c1ccc2c(Nc3ccc4c(c3)OCCO4)c3c(nc2c1)CCC3	.	.	.	.	.	.	/	/	/
O=C(O)c1n[nH]c2c1CC(C1CCCCC1)CC2 (configuration not stated)	/	/	.	/	/	/	/	/	/
O=C(NC(=S)Nc1cccc2c(O)cccc12)c1ccco1	.	.	.	.	.	.	/	/	/
COc1ccc(CCNC(=O)c2c(O)c3ccccc3n(C)c2=O)cc1	.	.	.	.	.	.	.	.	.
CN(Cc1ccccc1F)C(=O)c1ccc(Oc2ccccc2)cc1	.	.	.	.	.	.	.	.	.
O=C(NCCCCNCCCNC(=O)c1ccccc1)c1ccccc1	/	/	.	/	/	/	/	/	/
Cc1ccsc1C(=O)C1CCCN(Cc2cc(F)ccc2-n2cccn2)C1 (configuration not stated)	.	.	.	.	.	.	.	.	.
O=C(/C=C1\NC2(CCCC2)Cc2ccccc21)C(=O)N/N=C/c1ccc(O)c(O)c1	.	.	.	.	-10	.	48%	.	30%
CN(CC(=O)Nc1ccc(F)c(F)c1F)C(=O)/C=C/c1ccco1	/	/	.	/	/	/	/	/	/
COCCn1c(COc2ccc(C)cc2)nc2ccccc21	.	.	.	.	.	.	/	/	/
Cn1c(=O)c2nc(-c3ccc(Cl)cc3Cl)oc2c2ccccc21	.	.	.	.	-10	.	28%	.	32%
COc1cc(N=c2ssnc2Cl)cc(OC)c1	.	.	.	.	.	.	.	.	.
N#C/C(=C\c1cn[nH]c1-c1ccccc1)C(=O)NC1CCCCCC1	.	.	.	.	.	.	.	.	.
Cc1cc(O)c(NC(=O)c2cc([N+](=O)[O-])ccc2Cl)cc1C	.	.	.	.	-14	.	62%	.	.
CCC1=NN2C(=N)/C(=C\c3cccn3-c3ccc(Cl)cc3)C(=O)N=C2S1	.	.	.	.	.	.	.	.	.
CCOc1cc(C2C(C#N)=C(N)OC3=C2C(=O)CC(C)(C)C3)cc([N+](=O)[O-])c1O (configuration not stated)	.	.	.	.	.	.	/	/	/
SMILES	Kir21 inh	KCNQ1 inh	KCNK3 block	KCNQ1 pot	KCNK9 block	hERG protect	KCNK9 block conf	Kir21 sel	HEK293 Tl ctr
Cc1cc(C(=O)CCC(=O)N2CCN(c3ccccc3F)CC2)c(C)s1	.	.	.	.	.	.	.	.	.
O=C(NOCc1cscn1)Nc1ccccc1	/	/	.	/	/	/	/	/	/
NNC(=O)c1sc2cc(C(F)(F)F)cnc2c1-c1cccnc1	.	.	.	.	.	.	/	/	/
COc1ccc(C/C(=N\O)c2ccc(OC)cc2)cc1	.	.	.	.	.	.	.	.	.
COc1ccccc1NS(=O)(=O)c1cc(C(=O)NCC(c2ccc(F)cc2)N2CCOCC2)ccc1C (configuration not stated)	.	.	.	.	.	.	/	/	/
COc1ccc(NC(=O)C2C3C=CC(C3)C2C(=O)O)cc1 (configuration not stated)	.	.	.	.	.	.	/	/	/
Cc1cc(C)cc(-n2cccc2/C=C2/C(=N)N3C(=NC2=O)SN=C3S(C)(=O)=O)c1	.	10	.	.	.	.	.	.	.
COc1ccc(C#Cc2ccc3c(=O)c4ccccc4n(C)c3c2)cc1	.	.	.	.	.	.	.	.	.
Cc1ccc(NC2CCCN(C(=O)CCCN3CCCCC3=O)C2)cc1C (configuration not stated)	.	.	.	.	.	.	/	/	/
O=S(=O)(Nc1cc(Cl)ccc1N1CCCCC1)c1cccs1	.	.	.	.	-15	.	65%	.	.
CCC(C)NC(=O)c1ccccc1NC(=O)c1ccc(CSc2ccc(C)cc2)cc1 (configuration not stated)	.	.	.	.	.	.	.	.	.
CCc1ccccc1NC(=O)c1ccc(NCCc2ccccc2)c([N+](=O)[O-])c1	.	.	.	.	-8.7	.	.	.	30%
N#Cc1cc(N)ccc1Sc1ccc(Cl)cc1	.	.	.	.	-8.5	.	38%	.	32%
COCc1ccc(C(=O)N2CCCC(C(=O)c3ccc(Cl)cc3C)C2)o1 (configuration not stated)	.	.	.	.	.	.	.	.	.
CCN1C(=O)CC(c2ccc(OC(C)C)cc2)C1=O (configuration not stated)	.	.	.	.	.	.	/	/	/
CN1N=C(c2ccc(Cl)cc2)CC(c2ccc(Cl)cc2)C1=O (configuration not stated)	.	.	.	.	-11	.	38%	.	40%
COCCCNC(=O)Cn1cnc(C(=O)Nc2ccc(C)c(C)c2)n1	/	/	.	/	/	/	/	/	/
O=C(O)CCn1cc(-c2ccc(F)cc2)nc1-c1ccncc1	/	/	.	/	/	/	/	/	/
COc1cc(C(=O)N2CCN(C/C=C/c3ccccc3)CC2)cc(OC)c1OC	.	.	.	.	.	.	/	/	/

High-throughput results from PubChem.
